Consider 2 molecules from ChEMBL document CHEMBL1123566, “Synthesis and cardiac electrophysiological activity of 2- and 3-[(substituted phenyl)alkyl]quinuclidines. Structure-activity relationships” (1987).

Several values for one entry are separate records, joined by “and”; a condition that tells them apart may be missing. Equal values may be shown once. A value given as a limit tells only on which side of the number the result lay.

Assay [1] is filed under the species Canis familiaris. Put plainly: In vitro electrophysiological evaluation in canine cardiac ventricular muscle reported as maximum % change for conduction time(CT) at 0.1-30 uM concentration range. Format: functional, Canis lupus familiaris, Muscle tissue. An outline of the steps: (§1)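 Canine right ventricle and papillary muscle strips in oxygenated Tyrode's solution, fitted with stimulating and recording electrodes. The extra-stimulus conduction-interval method was adapted for in vitro use. FRP and CT were read from a conduction-interval curve before and after various compound concentrations, and expressed as percent change from control. Compounds were taken from 10 mM deionized-water stock into Tyrode's. Each strip was used once as its own control.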

Assay [2] is filed under the species Canis familiaris. Put plainly: In vitro electrophysiological evaluation in canine cardiac ventricular muscle reported as % change for the functional refractory period (FRP) concentration range of 0.1-30 uM. The arrangement: species or system Canis lupus familiaris, Muscle tissue. The method, boiled down:
as §1

The species named for assay [3] is Canis familiaris. Put plainly: In vitro electrophysiological evaluation in canine cardiac ventricular muscle reported as maximum % change for conduction time(CT) at 0.1-100 uM concentration range. It counts as functional, Canis lupus familiaris, Muscle tissue. The method, boiled down: as §1
The species entered for assay [4] is Canis familiaris. Put plainly: In vitro electrophysiological evaluation in canine cardiac Purkinje fibres reported as percent change Vmax concentration range of 0.1-100 uM. It counts as functional. The settings on record: Canis lupus familiaris; Purkinje fiber. An outline of the steps:
(§2)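 Canine cardiac Purkinje fibres, intracellular microelectrode recording, paced at a basic cycle length of 1 s. APD95 and Vmax read simultaneously. Compound: 10 mM stock in deionized water, diluted into Tyrode's solution, tested over the stated concentration range. Each fibre used once as its own control. Result is % change from control, given at 10 µM or as the maximum with its concentration. M = <10% decrease or an increase in Vmax.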

The species entered for assay [5] is Canis familiaris. Put plainly: In vitro electrophysiological activity in canine cardiac Purkinje fibres given as maximum % change for action potential duration at 100 uM concentration. It counts as functional, Canis lupus familiaris, Purkinje fiber. An outline of the steps:
(§3)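 Canine cardiac Purkinje fibres, intracellular recording at 1 s basic cycle length, over cumulative concentration ranges. Compound 10 mM stock in deionized water diluted into Tyrode's. Each fibre used once as its own control. Value is the maximum % change from control in APD at 95% repolarization, with the concentration where it occurred; both values given if a biphasic response (>20% reversal) occurred.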

Assay [6] is filed under the species Canis familiaris. Put plainly: In vitro electrophysiological evaluation in canine cardiac ventricular muscle reported as % change for conduction time(CT) at 0.1-30 uM concentration range; Minimal (<IO%increase or a decrease in CT). Format: functional, Canis lupus familiaris, Muscle tissue.
The species named for assay [7] is Canis familiaris. Put plainly: In vitro electrophysiological activity in canine cardiac Purkinje fibres given as maximum % change for action potential duration at 0.1-100 uM concentration. It counts as functional, Canis lupus familiaris, Purkinje fiber. The method, boiled down: as §3
The species entered for assay [8] is Canis familiaris. Put plainly: (§4) In vitro electrophysiological evaluation in canine cardiac Purkinje fibres reported as % change for action potential duration at 0.1-100 uM concentration range. It counts as functional, Canis lupus familiaris, Purkinje fiber. The method, boiled down:
as §2

For assay [9], the species on record is Canis familiaris. Put plainly: In vitro electrophysiological evaluation in canine cardiac Purkinje fibres reported as percent change Vmax concentration range of 0.1-100 uM; Minimal (<IO%increase or a decrease in CT). Format: functional. The note with it: Canis lupus familiaris; Purkinje fiber. An outline of the steps:
as §2

Assay [10] is filed under the species Canis familiaris. The assay is described as §4. It counts as functional, Canis lupus familiaris, Purkinje fiber. An outline of the steps:
as §2
The source holds these as a separate data set.

The species entered for assay [11] is Canis familiaris. Put plainly: In vitro electrophysiological evaluation in canine cardiac ventricular muscle reported as maximum % change for functional refractory period (FRP) at 0.1-30 uM concentration range. The arrangement: species or system Canis lupus familiaris, Muscle tissue. The method, boiled down: as §1
The species entered for assay [12] is Canis familiaris. Put plainly: In vitro electrophysiological evaluation in canine cardiac ventricular muscle reported as maximum % change for conduction time(CT) at 0.1-30 uM concentration range; Minimal (<IO%increase or a decrease in CT). Format: functional, Canis lupus familiaris, Muscle tissue. An outline of the steps: as §1
The species named for assay [13] is Canis familiaris. Put plainly: In vitro electrophysiological activity in canine cardiac Purkinje fibres given as maximum % change for action potential duration at 10 uM concentration. Format: functional, Canis lupus familiaris, Purkinje fiber. The method, boiled down:
as §3

The species entered for assay [14] is Canis familiaris. Put plainly: In vitro electrophysiological evaluation in canine cardiac ventricular muscle reported as % change for conduction time(CT) at 0.1-100 uM concentration range; Minimal (<IO%increase or a decrease in CT). Format: functional, Canis lupus familiaris, Muscle tissue.
Assay [15] is filed under the species Canis familiaris. Put plainly: In vitro electrophysiological evaluation in canine cardiac ventricular muscle reported as % change for the functional refractory period (FRP) concentration range of 0.1-100 uM. The arrangement: species or system Canis lupus familiaris, Muscle tissue. An outline of the steps:
as §1

The species named for assay [16] is Canis familiaris. Put plainly: In vitro electrophysiological evaluation in canine cardiac ventricular muscle reported as maximum % change for functional refractory period (FRP) at 0.1-100 uM concentration range. The arrangement: species or system Canis lupus familiaris, Muscle tissue.
The species named for assay [17] is Canis familiaris. Put plainly: In vitro electrophysiological evaluation in canine cardiac Purkinje fibres reported as percent change Vmax at 10 uM at concentration range of 1-100 uM. It counts as functional. The note with it: Canis lupus familiaris, Purkinje fiber. An outline of the steps: as §2
The species entered for assay [18] is Canis familiaris. Put plainly: In vitro electrophysiological activity in canine cardiac occurred is 100 uM. Format: functional, Canis lupus familiaris, Heart.
The species entered for assay [19] is Canis familiaris. Put plainly: In vitro electrophysiological evaluation in canine cardiac ventricular muscle reported as % change for conduction time(CT) at 10 uM at 1-100 uM concentration range; Minimal (<10% decrease or increase in CT). Format: functional, Canis lupus familiaris, Muscle tissue.
For assay [20], the species on record is Canis familiaris. Put plainly: In vitro electrophysiological evaluation in canine cardiac occurred is 100 uM. It counts as functional. The settings on record: Canis lupus familiaris; Heart.
The species entered for assay [21] is Canis familiaris. Put plainly: In vitro electrophysiological evaluation in canine cardiac Purkinje fibres reported as % change for action potential duration at 10 uM at 1-100 uM concentration range. Format: functional, Canis lupus familiaris, Purkinje fiber. The method, boiled down: as §2
The species named for assay [22] is Canis familiaris. Put plainly: In vitro electrophysiological evaluation in canine cardiac Purkinje fibres reported as % change for action potential duration at a concentration of 10 uM. Format: functional, Canis lupus familiaris, Purkinje fiber. An outline of the steps:
as §2

For assay [23], the species on record is Canis familiaris. Put plainly: In vitro electrophysiological evaluation in canine cardiac ventricular muscle reported as % change for the functional refractory period (FRP) at 10 uM at concentration range of 1-100 uM. The arrangement: species or system Canis lupus familiaris, Muscle tissue. The method, boiled down: as §1
The species named for assay [24] is Canis familiaris. Put plainly: In vitro electrophysiological evaluation in canine cardiac ventricular muscle reported as % change for conduction time(CT) at 10 uM at 0.1-100 uM concentration range; Minimal (<10% decrease or increase in CT). It counts as functional, Canis lupus familiaris, Muscle tissue.
Assay [25] is filed under the species Canis familiaris. Put plainly: In vitro electrophysiological evaluation in canine cardiac ventricular muscle reported as maximum % change for conduction time(CT) at 0.1-100 uM concentration range; Minimal (<10% decrease or increase in CT). It counts as functional, Canis lupus familiaris, Muscle tissue. The method, boiled down: as §1
For assay [26], the species on record is Canis familiaris. Put plainly: In vitro electrophysiological evaluation in canine cardiac ventricular muscle reported as maximum % change for conduction time(CT) at 1-100 uM concentration range; concentration at which it occurred is 100 uM. It counts as functional, Canis lupus familiaris, Muscle tissue. The method, boiled down:
as §1

The species named for assay [27] is Canis familiaris. Put plainly: In vitro electrophysiological evaluation in canine cardiac ventricular muscle reported as % change for the functional refractory period (FRP) at 10 uM at concentration range of 0.1-100 uM. Further details: species or system Canis lupus familiaris, Muscle tissue. An outline of the steps:
as §1

Assay [28] is filed under the species Canis familiaris. Put plainly: In vitro electrophysiological evaluation in canine cardiac ventricular muscle reported as maximum % change for functional refractory period (FRP) at 1-100 uM concentration range; concentration at which it occurred is 100 uM. The arrangement: species or system Canis lupus familiaris, Muscle tissue. The method, boiled down:
as §1

For assay [29], the species on record is Canis familiaris. Put plainly: In vitro electrophysiological activity in canine cardiac occurred is 10 uM. It counts as functional, Canis lupus familiaris, Heart.
The species entered for assay [30] is Canis familiaris. Put plainly: In vitro electrophysiological evaluation in canine cardiac ventricular muscle reported as maximum % change for conduction time(CT) at 0.1-100 uM concentration range; concentration at which it occurred is 100 uM. It counts as functional, Canis lupus familiaris, Muscle tissue. An outline of the steps:
as §1

The species named for assay [31] is Canis familiaris. Put plainly: In vitro electrophysiological evaluation in canine cardiac ventricular muscle reported as maximum % change for functional refractory period (FRP) at 0.1-100 uM concentration range; concentration at which it occurred is 100 uM. Further details: species or system Canis lupus familiaris, Muscle tissue. An outline of the steps: as §1

Turning to `CCCCCCC[N+]12CCC(CC1)C(=O)C2CCCc1ccc(Cl)cc1.O=P([O-])(O)O` (stereo unspecified), the CT in the assay listed under Canis familiaris [1] was 17%; in the assay listed under Canis familiaris [3] it was 31%; in the assay filed under Canis familiaris [6] it was less than 10%; in the assay listed under Canis familiaris [12], less than 10%; in the assay listed under Canis familiaris [14], less than 10%. Also, the FRP in the assay filed under Canis familiaris [2] is 26% and 22%; in the assay listed under Canis familiaris [11], 29% and 27%; in the assay listed under Canis familiaris [15], 5%; in the assay filed under Canis familiaris [16] it was 10%. Also, the Vmax in the assay filed under Canis familiaris [4] is -18% and -15%; in the assay filed under Canis familiaris [9] it was less than 10%. Besides, the APD95 in the assay listed under Canis familiaris [5] was 13% and 12% and 9%; in the assay filed under Canis familiaris [7] it was 9%; in the assay listed under Canis familiaris [8], 9%; in the assay filed under Canis familiaris [10], 38% and 69% and 35%; in the assay listed under Canis familiaris [13], 38% and 69% and 35%.
For the molecule `CCOC(=O)C(CC1C(=O)C2CCN1CC2)C(=O)c1ccc(Cl)c(NS(C)(=O)=O)c1.Cl` (stereo unspecified), the Vmax in the assay listed under Canis familiaris [17] is -11% and -10%; in the assay filed under Canis familiaris [20], -19% and -21%. In addition, the APD95 is listed as -16% in the assay filed under Canis familiaris [18], -4% in the assay listed under Canis familiaris [21], 9% in the assay filed under Canis familiaris [22] and 9% in the assay filed under Canis familiaris [29]. Further, the CT in the assay filed under Canis familiaris [19] is on record as less than 10%; in the assay filed under Canis familiaris [24], less than 10%; in the assay filed under Canis familiaris [25] it was less than 10%; in the assay filed under Canis familiaris [26], 14%; in the assay listed under Canis familiaris [30], 12%. The FRP in the assay listed under Canis familiaris [23] was 10%; in the assay filed under Canis familiaris [27] it was 5% and -7% and 6%; in the assay listed under Canis familiaris [28], 15%; in the assay filed under Canis familiaris [31] it was 12% and 5% and 14%.
